Data set [1] relates to Escherichia coli. The experiment in a line: Oral efficacy of compound after peroral administration on systemic infection by Escherichia coli KC-14. The class given is functional. In outline: (§1)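 Groups of five male ddY mice (20 ± 2 g) were given 0.5 mL of bacteria intraperitoneally at 10 or 100 times the 50% lethal dose. One hour after infection they were treated orally with compound suspended in 0.5% sodium (carboxymethyl)cellulose. Survival was scored at 1 week, and ED50 is given with 95% confidence limits.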

For data set [2], the system named is Escherichia coli. Put plainly: (§2) Minimum inhibitory concentration tested against Escherichia coli KC-14. Type of data set: functional. In outline: (§3)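 Agar dilution used serial 2-fold dilutions in Mueller-Hinton agar, with plate concentrations of 0.006–100 µg/mL and an inoculum of about 10^8 cfu/mL.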
In data set [3] the test system is Pseudomonas aeruginosa. Put plainly: Minimum inhibitory concentration tested against Pseudomonas aeruginosa E-2. The class given is functional. In outline:
as §3

In the next data set the test system is Bacillus subtilis. Put plainly: Minimum inhibitory concentration tested against Bacillus subtilis ATCC 6633. The class given is functional. Put shortly:
as §3

In data set [4] the test system is Escherichia coli. The experiment in a line: Oral efficacy of compound after peroral administration on systemic infection by Escherichia coli KC-14 in rat. The class given is functional.
Data set [5] in a line: Area under curve value of compound per hour after oral administration. The class given is ADME. Put shortly:
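Mice were dosed orally at the equivalent of 50 mg/kg NFLX, suspended in 0.5% sodium (carboxymethyl)cellulose. They were killed by bleeding at 0.25, 0.5, 1.0, 2.0, 3.0 and 4.0 h. Serum NFLX was measured by HPLC with UV detection at 280 nm, and AUC was expressed in µg/mL per h.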

Data set [6] has as its system Staphylococcus aureus. The experiment in a line: Minimum inhibitory concentration tested against Staphylococcus aureus FDA207PJC-1. The class given is functional. Put shortly: as §3
For the next data set, the system named is Proteus vulgaris. The experiment in a line: Minimum inhibitory concentration tested against Proteus vulgaris OX-19. The class given is functional. Put shortly:
as §3

Data set [7] has as its system Pseudomonas aeruginosa. The experiment in a line: Oral efficacy of compound after peroral administration on systemic infection by Pseudomonas aeruginosa E-2. Type of data set: functional. In outline:
as §1

For data set [8], the system named is Staphylococcus aureus. Put plainly: Oral efficacy of compound after peroral administration on systemic infection by Staphylococcus aureus IID803. Type of data set: functional. Put shortly: as §1
Another data set relates to Serratia marcescens. The experiment in a line: Minimum inhibitory concentration tested against Serratia marcescens LAM 1184. The class given is functional. In outline: as §3
Data set [9] is described as follows: Lethal dose of compound after peroral administration in rats. The class given is toxicity, organism-based. To be noted: rat, in vivo, po. Put shortly: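 Each compound was given orally as a suspension in 0.5% CMC. Deaths were counted over 1 week, and LD50 was calculated by the method of Weil.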
Data set [10] deals with Escherichia coli. Put plainly: Effective dose of compound against Escherichia coli KC-14 in mice after oral administration.
For another data set, the system named is Klebsiella pneumoniae. The experiment in a line: Minimum inhibitory concentration tested against Klebsiella pneumoniae PC1602. Type of data set: functional. In outline:
as §3

Data set [11] has as its system Escherichia coli. Put plainly: Effective dose of compound against Escherichia coli KC-14 in mice after oral administration. The source holds these as a separate data set.
The test system of data set [12] is Escherichia coli. The description is as §2. The class given is functional. In outline: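 MIC by serial 2-fold agar dilution on Mueller-Hinton agar, with an inoculum of about 10^8 cfu/mL and plate concentrations of 0.006–100 μg/mL.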
The source holds these as a separate data set.

Converted amounts (≈) assume the structure as drawn.

The ED50 is the dose at which the effect has come halfway, by size or by number of responders. As a reminder, the MIC is the smallest concentration in the dilution series that meets the test's criterion for growth inhibition. By AUC is commonly meant the area under the concentration-time curve, a measure of exposure. Low readings indicate low exposure, high ones high exposure. A word on the LD50: it is the dose at which mortality reaches 50%. Read a low LD50 as greater toxicity. On to `C=C1OC(=O)OC1(C)ON1CCN(c2cc3c(cc2F)c(=O)c(C(=O)O)cn3CC)CC1` (stereo not given), for which the ED50 in the data set on Escherichia coli [1] was determined as 1.31 mg/kg; with Escherichia coli [4], 2.68 mg/kg; in the data set on Pseudomonas aeruginosa [7], 17.7 mg/kg; in the data set with Staphylococcus aureus [8] it was 70.7 mg/kg; with Escherichia coli [10] it was 1.31 mg/kg. For the same compound, the MIC is 1.56 µg/mL (≈ 3.49 µM) against Escherichia coli [2]; 6.25 µg/mL (≈ 14 µM) against Pseudomonas aeruginosa [3]; 0.19 µg/mL (≈ 0.425 µM) in the data set with Bacillus subtilis; 0.78 µg/mL (≈ 1.74 µM) in the data set with Staphylococcus aureus [6]; 0.05 µg/mL (≈ 0.112 µM) in the data set on Proteus vulgaris; 3.12 µg/mL (≈ 6.97 µM) against Serratia marcescens. This compound gave an MIC with Klebsiella pneumoniae of 0.1 µg/mL (≈ 0.224 µM). This compound also registered an AUC in data set [5] of 5400 ng·h/mL. Moreover, the LD50 in [9] is over 4000 mg/kg.

Take `CCn1cc(C(=O)O)c(=O)c2cc(F)c(N3CCN(Cc4oc(=O)oc4C)CC3)cc21`: the ED50 turned out to be 1.93 mg/kg in the data set on Escherichia coli [1]; 6.16 mg/kg with Escherichia coli [4]; 20.3 mg/kg in the data set on Pseudomonas aeruginosa [7]; 93.3 mg/kg in the data set on Staphylococcus aureus [8]; 1.93 mg/kg in the data set on Escherichia coli [11]. Further, the MIC against Pseudomonas aeruginosa [3] amounted to 1.56 µg/mL (≈ 3.62 µM); with Bacillus subtilis it was 0.19 µg/mL (≈ 0.44 µM); in the data set on Staphylococcus aureus [6], 0.39 µg/mL (≈ 0.904 µM); with Proteus vulgaris, 0.1 µg/mL (≈ 0.232 µM); against Serratia marcescens, 0.39 µg/mL (≈ 0.904 µM); against Klebsiella pneumoniae it was 0.1 µg/mL (≈ 0.232 µM). In the data set with Escherichia coli [12], this compound came in with a minimal inhibitory concentration (MIC) of 0.2 µg/mL (≈ 0.464 µM). In data set [5], this compound came in with an area under the curve (AUC) of 5700 ng·h/mL. The compound also displayed an LD50 in data set [9] of over 4000 mg/kg.

For `CCn1cc(C(=O)O)c(=O)c2cc(F)c(N3CCNCC3)cc21` [NORFLOXACIN], the ED50 with Escherichia coli [1] is 3.15 mg/kg; in the data set with Pseudomonas aeruginosa [7], 77.1 mg/kg; in the data set on Escherichia coli [11], 3.13 mg/kg. Moreover, the MIC with Pseudomonas aeruginosa [3] came to 0.39 µg/mL (≈ 1.22 µM); against Bacillus subtilis, 0.19 µg/mL (≈ 0.595 µM); in the data set on Staphylococcus aureus [6] it was 0.19 µg/mL (≈ 0.595 µM); against Proteus vulgaris, 0.05 µg/mL (≈ 0.157 µM); in the data set with Serratia marcescens it was 0.19 µg/mL (≈ 0.595 µM); in the data set on Klebsiella pneumoniae, 0.05 µg/mL (≈ 0.157 µM). The compound also came in with an MIC against Escherichia coli [12] of 0.1 µg/mL (≈ 0.313 µM). This compound also gave an AUC in [5] of 1800 ng·h/mL. In [9], this compound displayed an LD50 of over 4000 mg/kg.

Source of the values: ChEMBL document CHEMBL1124427, “Studies on prodrugs. 11. Synthesis and antimicrobial activity of N-[(4-methyl-5-methylene-2-oxo-1,3-dioxolan-4-yl)oxy]norfloxacin ” (J Med Chem, 1989).
